Key:
Assay type in all cases: functional
KM12 = assay: Growth inhibition of human KM12 cells assessed as cell growth at 10^-4 M incubated for 48 hrs by sulforhodamine B assay; conditions: KM12, 48 h, read-out: Activity
[1] = Growth inhibition of human SKOV3 cells assessed as cell growth at 10^-6 M incubated for 48 hrs by sulforhodamine B assay; conditions: SK-OV-3, 48 h, read-out: Activity
[2] = Growth inhibition of human TK10 cells assessed as cell growth at 10^-6 M incubated for 48 hrs by sulforhodamine B assay; conditions: TK-10, 48 h, read-out: Activity
[3] = Growth inhibition of human SF539 cells incubated for 48 hrs by sulforhodamine B assay; conditions: SF-539, 48 h
In short: (§1)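 Cells were plated at 5,000–40,000 per well according to doubling time and preincubated 24 h at 37 °C in 5% CO2; time-zero plates were then TCA-fixed. Five concentrations (10-fold or ½-log dilutions, DMSO stock) were incubated 48 h. Cells were TCA-fixed, stained with 0.4% SRB and read at 515 nm. GI50 was taken where [(Ti−Tz)/(C−Tz)]×100 = 50.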

[4] = Growth inhibition of human HOP62 cells assessed as cell growth at 10^-8 M incubated for 48 hrs by sulforhodamine B assay; conditions: HOP-62, 48 h, read-out: Activity
EKVX = assay: Growth inhibition of human EKVX cells incubated for 48 hrs by sulforhodamine B assay
In short: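 Cells seeded at 5,000–40,000/well according to doubling time and preincubated 24 h at 37 °C, 5% CO2. Time-zero plates were TCA-fixed. DMSO concentrate was diluted in medium with 50 µg/ml gentamicin to give five concentrations (10-fold or ½ log steps), then exposed 48 h. Cells were TCA-fixed, stained with 0.4% SRB and read at 515 nm. Percent growth was taken against time-zero and control; GI50, TGI and LC50 derived.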

[5] = Growth inhibition of human SNB75 cells assessed as cell growth at 10^-5 M incubated for 48 hrs by sulforhodamine B assay; conditions: SNB-75, 48 h, read-out: Activity
HT-29 = assay: Growth inhibition of human HT-29 cells assessed as cell growth at 10 uM incubated for 48 hrs by sulforhodamine B assay; conditions: HT-29, 48 h, read-out: Activity
SK-MEL-28 = assay: Growth inhibition of human SK-MEL-28 cells assessed as cell growth at 10^-4 M incubated for 48 hrs by sulforhodamine B assay; conditions: SK-MEL-28, 48 h, read-out: Activity
[6] = Growth inhibition of human LOXIMVI cells assessed as cell growth at 10^-4 M incubated for 48 hrs by sulforhodamine B assay; conditions: LOX IMVI, read-out: Activity
Malme-3M = assay: Growth inhibition of human MALME-3M cells assessed as cell growth at 10^-7 M incubated for 48 hrs by sulforhodamine B assay; conditions: read-out: Activity
SN12C = assay: Growth inhibition of human SN12C cells assessed as cell growth at 10^-4 M incubated for 48 hrs by sulforhodamine B assay; conditions: read-out: Activity
MDA-MB-468 [7] = assay: Growth inhibition of human MDA-MB-468 cells assessed as cell growth at 10^-4 M incubated for 48 hrs by sulforhodamine B assay; conditions: MDA-MB-468, 48 h, read-out: Activity
A549 = assay: Growth inhibition of human A549/ATCC cells assessed as cell growth at 10^-6 M incubated for 48 hrs by sulforhodamine B assay; conditions: A549, 48 h, read-out: Activity
In short: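 Five-dose assay: five concentrations from 10-fold or ½-log serial dilutions. Cells are plated at 5,000–40,000 per well according to doubling time, grown 24 h, then exposed 48 h at 37 °C, 5% CO₂. Fixed with cold 50% TCA (final addition) for 60 min at 4 °C and stained with 0.4% SRB in 1% acetic acid. Bound dye is solubilized in 10 mM Tris base and read at 515 nm. GI₅₀ is where [(Ti−Tz)/(C−Tz)]×100 = 50, with a time-zero plate as Tz.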

[8] = Growth inhibition of human SF268 cells assessed as cell growth at 10^-6 M incubated for 48 hrs by sulforhodamine B assay; conditions: SF-268, 48 h, read-out: Activity
NCI-H460 [9] = assay: Growth inhibition of human NCI-H460 cells assessed as cell growth at 10^-5 M incubated for 48 hrs by sulforhodamine B assay; conditions: NCI-H460, 48 h, read-out: Activity
[10] = Growth inhibition of human SW620 cells incubated for 48 hrs by sulforhodamine B assay; conditions: SW-620, 48 h; in short: as §1
NCI-H460 [11] = assay: Growth inhibition of human NCI-H460 cells incubated for 48 hrs by sulforhodamine B assay; conditions: NCI-H460, 48 h; in short: as §1
SK-MEL-2 = assay: Growth inhibition of human SK-MEL-2 cells assessed as cell growth at 10^-7 M incubated for 48 hrs by sulforhodamine B assay; conditions: SK-MEL-2, 48 h, read-out: Activity
NCI/ADR-RES = assay: Growth inhibition of human NCI/ADR-RES cells assessed as cell growth at 10^-8 M incubated for 48 hrs by sulforhodamine B assay; conditions: read-out: Activity
[12] = Growth inhibition of human SF268 cells assessed as cell growth at 10^-7 M incubated for 48 hrs by sulforhodamine B assay; conditions: SF-268, 48 h, read-out: Activity
[13] = Growth inhibition of human SKOV3 cells assessed as cell growth at 10^-7 M incubated for 48 hrs by sulforhodamine B assay; conditions: SK-OV-3, 48 h, read-out: Activity
MDA-MB-231 = assay: Growth inhibition of human MDA-MB-231 cells assessed as cell growth at 10^-8 M incubated for 48 hrs by sulforhodamine B assay; conditions: MDA-MB-231, 48 h, read-out: Activity
[14] = Growth inhibition of human Hs 578T cells assessed as cell growth at 10^-7 M incubated for 48 hrs by sulforhodamine B assay; conditions: read-out: Activity
[15] = Growth inhibition of human SNB75 cells assessed as cell growth at 10 uM incubated for 48 hrs by sulforhodamine B assay; conditions: SNB-75, 48 h, read-out: Activity
MDA-MB-468 [16] = assay: Growth inhibition of human MDA-MB-468 cells assessed as cell growth at 10 uM incubated for 48 hrs by sulforhodamine B assay; conditions: MDA-MB-468, 48 h, read-out: Activity
[17] = Growth inhibition of human UO31 cells assessed as cell growth at 10 uM incubated for 48 hrs by sulforhodamine B assay; conditions: UO-31, 48 h, read-out: Activity
[18] = read-out: LC50 (the source's name)
[19] = read-out: pLC50 (the source's name) (converted)

## Fc1ccc(-c2nc(Nc3ccc(-c4nc5ccccc5[nH]4)cc3)nc(N3CCOCC3)n2)cc1
KM12
  growth at 100 µM: -37%
[1]
  growth at 1 µM: 101%
[2]
  growth at 1 µM: 100%
[3]; read-out: GI50
  GI50: 1.63 µM
[3]; [18]
  CC50: 8.47 µM
[3]; read-out: TGI
  TGI: 3.72 µM
[3]; read-out: pGI50 (converted)
  GI50: 1.62 µM
[3]; [19]
  CC50: 8.51 µM
[3]; read-out: pTGI (converted)
  TGI: 3.72 µM
[4]
  growth at 0.01 µM: 98%
EKVX; read-out: GI50
  GI50: 2.6 µM
EKVX; read-out: LC50
  LC50: > 100 µM
EKVX; read-out: TGI
  TGI: > 100 µM
EKVX; read-out: pGI50 (converted)
  GI50: 2.63 µM
EKVX; read-out: pLC50 (converted)
  LC50: > 100 µM
EKVX; read-out: pTGI (converted)
  TGI: > 100 µM
[5]
  growth at 10 µM: 1%
HT-29
  growth at 10 µM: -23.1%
SK-MEL-28
  growth at 100 µM: -36%
[6]
  growth at 100 µM: -49%
Malme-3M
  growth at 0.1 µM: 95%
SN12C
  growth at 100 µM: -21%
MDA-MB-468 [7]
  growth at 100 µM: -19%
A549
  growth at 1 µM: 99%
[8]
  growth at 1 µM: 89%
NCI-H460 [9]
  growth at 10 µM: -22%
[10]; read-out: GI50
  GI50: 2.19 µM
[10]; [18]
  CC50: > 100 µM
[10]; read-out: TGI
  TGI: 4.8 µM
[10]; read-out: pGI50 (converted)
  GI50: 2.19 µM
[10]; [19]
  CC50: > 100 µM
[10]; read-out: pTGI (converted)
  TGI: 4.79 µM
NCI-H460 [11]; read-out: GI50
  GI50: 2.48 µM
NCI-H460 [11]; [18]
  CC50: > 100 µM
NCI-H460 [11]; read-out: TGI
  TGI: 6.51 µM
NCI-H460 [11]; read-out: pGI50 (converted)
  GI50: 2.45 µM
NCI-H460 [11]; [19]
  CC50: > 100 µM
NCI-H460 [11]; read-out: pTGI (converted)
  TGI: 6.46 µM
SK-MEL-2
  growth at 0.1 µM: 101%
NCI/ADR-RES
  growth at 0.01 µM: 98%
[12]
  growth at 0.1 µM: 96%
[13]
  growth at 0.1 µM: 98%
MDA-MB-231
  growth at 0.01 µM: 92%
[14]
  growth at 0.1 µM: 93%
[15]
  growth at 10 µM: -19.2%
MDA-MB-468 [16]
  growth at 10 µM: -1.23%
[17]
  growth at 10 µM: -43.5%

## c1ccc2[nH]c(-c3ccc(Nc4nc(N5CCCCC5)nc(N5CCOCC5)n4)cc3)nc2c1
KM12
  growth at 100 µM: -40%
[1]
  growth at 1 µM: 102%
[2]
  growth at 1 µM: 105%
[3]; read-out: GI50
  GI50: 2.14 µM
[3]; [18]
  CC50: 28.5 µM
[3]; read-out: TGI
  TGI: 5.75 µM
[3]; read-out: pGI50 (converted)
  GI50: 2.14 µM
[3]; [19]
  CC50: 28.2 µM
[3]; read-out: pTGI (converted)
  TGI: 5.75 µM
[4]
  growth at 0.01 µM: 96%
EKVX; read-out: GI50
  GI50: 2.68 µM
EKVX; read-out: LC50
  LC50: > 100 µM
EKVX; read-out: TGI
  TGI: > 100 µM
EKVX; read-out: pGI50 (converted)
  GI50: 2.69 µM
EKVX; read-out: pLC50 (converted)
  LC50: > 100 µM
EKVX; read-out: pTGI (converted)
  TGI: > 100 µM
[5]
  growth at 10 µM: 10%
HT-29
  growth at 10 µM: -28.1%
SK-MEL-28
  growth at 100 µM: -54%
[6]
  growth at 100 µM: -65%
Malme-3M
  growth at 0.1 µM: 85%
SN12C
  growth at 100 µM: -12%
MDA-MB-468 [7]
  growth at 100 µM: -31%
A549
  growth at 1 µM: 101%
[8]
  growth at 1 µM: 96%
NCI-H460 [9]
  growth at 10 µM: -26%
[10]; read-out: GI50
  GI50: 2.34 µM
[10]; [18]
  CC50: 74.7 µM
[10]; read-out: TGI
  TGI: 5.87 µM
[10]; read-out: pGI50 (converted)
  GI50: 2.34 µM
[10]; [19]
  CC50: 74.1 µM
[10]; read-out: pTGI (converted)
  TGI: 5.89 µM
NCI-H460 [11]; read-out: GI50
  GI50: 2.44 µM
NCI-H460 [11]; [18]
  CC50: > 100 µM
NCI-H460 [11]; read-out: TGI
  TGI: 6.18 µM
NCI-H460 [11]; read-out: pGI50 (converted)
  GI50: 2.45 µM
NCI-H460 [11]; [19]
  CC50: > 100 µM
NCI-H460 [11]; read-out: pTGI (converted)
  TGI: 6.17 µM
SK-MEL-2
  growth at 0.1 µM: 102%
NCI/ADR-RES
  growth at 0.01 µM: 99%
[12]
  growth at 0.1 µM: 98%
[13]
  growth at 0.1 µM: 101%
MDA-MB-231
  growth at 0.01 µM: 99%
[14]
  growth at 0.1 µM: 94%
[15]
  growth at 10 µM: -0.68%
MDA-MB-468 [16]
  growth at 10 µM: -3.66%
[17]
  growth at 10 µM: -37.8%

— ChEMBL document CHEMBL3808334, “Synthesis and in vitro evaluation of novel triazine analogues as anticancer agents and their interaction studies with bovine serum albumin” (Eur J Med Chem, 2016)
